Source: PubChem
An excerpt weighted towards active compounds, which were near 4.7% of everything screened.
HTR2A ag = mouse HTR2A agonism via beta-arrestin recruitment. P35363. CHO-K1 mHTR2A beta-arrestin complementation, luminescence; percent of 30 µM serotonin response. activation, % at 7.6 µM. 0.66% of 360,000 active. AID 624169;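 active means activation above a run cutoff, the mean activation of all tested compounds plus 3 SD, cut at about 14% in these data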;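 further: 0% = plate median of compound wells and 100% = 30 µM serotonin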
Target sequence (P35363 whole entry, looked up): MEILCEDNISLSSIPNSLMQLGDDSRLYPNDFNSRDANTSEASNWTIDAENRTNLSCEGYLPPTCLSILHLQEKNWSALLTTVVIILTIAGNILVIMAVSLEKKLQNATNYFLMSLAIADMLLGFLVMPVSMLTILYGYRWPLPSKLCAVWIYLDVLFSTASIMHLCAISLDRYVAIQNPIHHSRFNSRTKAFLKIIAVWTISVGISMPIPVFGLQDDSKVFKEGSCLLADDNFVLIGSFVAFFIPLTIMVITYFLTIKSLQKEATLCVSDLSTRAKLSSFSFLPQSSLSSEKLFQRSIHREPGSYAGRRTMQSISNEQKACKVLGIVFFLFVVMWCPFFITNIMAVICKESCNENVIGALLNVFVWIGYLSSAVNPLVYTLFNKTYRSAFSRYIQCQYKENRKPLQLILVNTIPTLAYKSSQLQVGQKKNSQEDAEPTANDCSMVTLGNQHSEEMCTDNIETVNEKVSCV
AHR act = activators of human aryl hydrocarbon receptor; P35869; AHR-responsive luciferase reporter cells, luminescence; activation, % at 5 µM; 2.5% of 320,000 active; in the data active means activation above about 47%;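 further: 0% = vehicle wells and 100% = reference agonist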
MC4R antag cAMP = antagonists of human melanocortin 4 receptor (MC4R); MC4R-expressing cells, MTII-stimulated cAMP, LANCE TR-FRET; inhibition, % at 6.5 µM; P32245; 0.48% of 360,000 active;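 active means inhibition above its plate's cutoff, the mean of tested wells on that plate plus 3 SD, cut at about 29% in these data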;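 further: 0% = Melanotan II alone and 100% = Melanotan II plus saturating MCL0020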
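Material: U2OS-MC4R stable cell line | Reagent: Melanotan II challenge after compound preincubation | Doses: One concentration, 6.5 µM nominal | Incubation: 30-min compound preincubation, 1-h Melanotan II challenge, 1-h detection, room temperature | Signal: TR-FRET cAMP assay | Replicates: One well per compound, no replicates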
MC4R barr agon = agonists of human melanocortin 4 receptor (MC4R) beta-arrestin. U2OS MC4R beta-arrestin complementation, luminescence; percent of melanotan II response, DMSO zero. activation, % at 8.9 µM. P32245. 0.98% of 360,000 active. AID 540308;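 active means activation above a per-plate cutoff, the mean activation of sample wells on that plate plus 3 SD, cut at about 8% in these data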
GAA850 FXN act = activators of GAA850 frataxin (FXN) promoter | HEK293 lucGAA850 FXN promoter luciferase reporter, 24 h; percent of 10 µM SAHA response | activation, % at 6 µM | 0.56% of 360,000 active;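 active means activation above the average of all compounds screened plus 3 SD, cutoff fixed separately per campaign, cut at about 7.5% in these data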;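 further: 0% = DMSO wells and 100% = 10 µM SAHA wells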
Starred values were filed as active, the others as inactive; nt = not tested or not shown.

SMILES	HTR2A ag	AHR act	MC4R antag cAMP	MC4R barr agon	GAA850 FXN act
COc1ccc2c(=O)c(C(=O)NCCc3ccccc3)c[nH]c2c1	0.9	35.3	-11.6	-1.4	4.2
Nc1ncnc2c1ncn2[C@@H]1O[C@H](C(=O)Nc2ccc(C(=O)N3CCCCC3)cc2)[C@@H](O)[C@H]1O	7.7	nt	nt	nt	nt
CCCOc1ccc(NCC(=O)Nc2ccc(C)cc2C)cc1	1.3	-5.7	0.3	-1.5	-3.5
Cc1ccc(C)c(NC(=O)Nc2ccc3c(c2)OCO3)c1	-5.3	63.7*	-0.1	-2.5	1.9
Cc1ccccc1NC(=O)Nc1ccc2c(c1)OCO2	-3.2	68.2*	9.6	-1.1	2.6
Cc1ccc(Nc2nc(Nc3ccc(C)cc3)nc(SC3=NCCS3)n2)cc1	-9.6	59.6*	13.9	-1.1	0.5
Cc1nc2ccc(NC(=O)c3ccco3)cc2nc1C	2.7	9.9	-3.8	-2.5	0.3
COc1ccc(C(=O)N2N=C(c3cccs3)CC2c2ccccc2O)cc1 (centres undefined)	2.7	7.2	5.4	11.7*	0.0
Cc1cccc(N/N=C/c2ccccc2O)c1	7.6	65.0*	-0.8	2.6	5.9
O=C(NCc1ccccc1)C(C1CC1)n1c(CSCCOc2ccccc2)nc2ccccc21 (centres undefined)	-3.6	nt	nt	nt	nt
Cc1ncc(CO)c(/C=N/NC(=S)Nc2cccc(Cl)c2)c1O	-5.6	54.5*	5.4	0.2	0.1
COc1ccc(-c2nn(-c3ccccc3)cc2/C=N/NS(=O)(=O)c2ccccc2)cc1	2.9	49.9*	4.6	4.1	2.9
COCCn1c(SCC(=O)Nc2ccccc2F)nc2c([nH]c3ccccc32)c1=O	-0.3	61.0*	2.6	-2.4	-0.2
COc1cccc(-c2cnc3c(NC(C)=O)cc(-c4ccc(C(=O)NC5CC5)cc4)cn23)c1	0.2	nt	14.2	8.8*	-0.2
CN(CC(=O)Nc1ccc(F)c(F)c1F)C(=O)CCN1C(=O)C2CCCCC2C1=O (centres undefined)	0.2	0.8	1.0	-4.5	-0.8
Cc1nn(C(C)C(=O)Nc2ccc3c(c2)OCO3)c(C)c1[N+](=O)[O-] (centres undefined)	1.7	76.0*	17.9	1.1	4.4
COc1ccccc1/C=C\C=N\n1c(-c2ccc(Cl)cc2)n[nH]c1=S	1.3	16.8	7.5	8.9*	2.3
CC(=O)Nc1ccc(Nc2nc(-c3sc(NC(C)=O)nc3C)cs2)cc1	-1.6	-7.7	4.9	-2.3	-1.6
O=C(Nc1cccc2ccccc12)c1cn(-c2ccccc2)nc1-c1cccs1	17.3*	-4.8	-1.6	-1.2	0.8
Fc1cccc(/C=N/NC(=S)Nc2ccccc2Cl)c1	12.0	76.1*	-7.8	1.5	5.8
CCc1nc2ccc(C(=O)NCCCn3ccnc3)cn2c1N(C)Cc1ccc(OC)cc1	-4.6	nt	15.2	-1.4	1.3
COc1ccc(C(C(=O)NC2CCCCC2)N(C(=O)CCl)c2ccc(C)cc2)cc1 (centres undefined)	3.6	-0.2	6.4	18.4*	-11.2
N#Cc1ccccc1OCC(=O)Nc1nc(-c2ccccn2)cs1	5.8	nt	-5.1	-2.0	-2.6
COc1ccccc1-c1csc(C(O)c2cccc(Cl)c2)n1 (centres undefined)	-3.4	nt	1.6	2.2	-0.7
CC1(C)CC(=O)C=C(c2ccc3c(c2)OCO3)C1	2.7	59.4*	-7.2	0.2	0.8
SMILES	HTR2A ag	AHR act	MC4R antag cAMP	MC4R barr agon	GAA850 FXN act
O=C(NCc1ccccc1)c1cc(-c2cccs2)on1	-5.3	1.2	-2.6	-1.4	3.4
C=C(C)C1CC=C(C)/C(=N/NC(=O)COc2ccc(C)cc2)C1 (centres undefined)	-1.3	1.0	16.6	0.8	1.4
O=C(OCC(=O)N1CCc2ccccc21)[C@@H]1CC(O)CN1S(=O)(=O)c1ccccc1[N+](=O)[O-] (some centres undefined)	-6.7	8.2	7.8	-0.3	1.0
COc1ccc(N2CCN(C(=O)CN(c3ccc(OC)cc3)S(=O)(=O)c3ccccc3)CC2)cc1	-6.5	-2.7	11.9	-0.8	-0.8
COc1cc2c(cc1NC(=O)COC(=O)c1ccccc1)oc1ccccc12	nt	14.2	nt	nt	nt
COc1ccc2c3n([n+]([O-])c2c1)CCN=C3c1cc(Cl)c(N)c(Cl)c1	4.1	69.3*	-24.8	-1.2	2.4
Fc1ccccc1/C=N/Nc1ncnc2ccccc12	-3.5	30.7	3.6	-0.1	2.6
CCNC(=S)Nc1cc2oc3ccccc3c2cc1OC	-1.8	70.1*	-3.8	-1.9	1.1
O=C(NNC(=O)c1cc2ccccc2[nH]1)OCc1ccccc1	7.0	66.3*	8.6	1.3	2.0
c1ccc(N/N=C(\Cc2nc3ccccc3[nH]2)c2ccccc2)cc1	-2.5	149.0*	2.5	-1.5	1.1
COc1ccc(OC)c(NC(=O)Nc2c(O)ccc3ccccc23)c1	-2.9	62.7*	4.5	-0.3	-1.2
CC1(C(=O)NCC2CCCCC2)CCN1CCc1ccccc1 (centres undefined)	-8.6	nt	16.5	5.8	0.2
Cc1cccc(NC(=O)C(=O)NCC2CCCN2S(=O)(=O)c2cccs2)c1 (centres undefined)	-5.2	nt	-2.8	-1.9	-1.5
CC1(C(=O)NS(=O)(=O)c2ccc(Cl)cc2)CCN1C(=O)c1ccco1 (centres undefined)	2.6	nt	3.2	-0.6	0.3
CN1CCN(CCCNC(=O)c2ccc(/C=C3\Sc4ccccc4N(Cc4ccccc4F)C3=O)cc2)CC1	-6.0	nt	8.9	8.9*	2.3
Cc1ccc2nc(SCC(=O)c3ccc4c(c3)OCO4)[nH]c2c1	12.0	57.3*	-0.6	0.5	1.4
O=C(c1cc(-c2ccc(Cl)cc2)n[nH]1)N1CCN(C(=O)c2ccco2)CC1	0.7	15.6	10.2	1.2	-2.3
O=C1C(=Cc2ccco2)CCCC1=Cc1ccco1	-1.0	nt	17.7	-0.3	12.1*
Cc1nc2ccc(NC(=O)c3cccc(C(F)(F)F)c3)cc2o1	3.0	10.7	-1.9	-1.0	-0.1
CC(C)c1ccc(-c2nc3ccccc3s2)cc1	-0.2	22.9	12.2	2.2	-18.1
Cc1cc(NC(=O)CSc2ccc3nnc(-c4cccs4)n3n2)no1	3.4	48.9*	-6.1	0.6	-0.6
COC(=O)c1ccccc1NS(=O)(=O)c1ccc2c3c(cccc13)C(=O)N2	-2.5	-2.4	-11.8	-0.3	3.8
Cc1ccc(S(=O)(=O)Nc2ccc(NC(=O)Nc3cccc(C(F)(F)F)c3)cc2)cc1	-5.2	21.0	13.8	9.2*	-2.2
COc1cc2c(cc1OC)C(CNC(=O)C=Cc1ccccc1)C2 (centres undefined)	-4.5	nt	-5.5	-0.1	1.5
Cc1n[nH]c(=S)n1/N=C/c1ccccc1OCc1ccc(Cl)cc1	-5.5	46.4	-10.7	-2.8	8.3*
SMILES	HTR2A ag	AHR act	MC4R antag cAMP	MC4R barr agon	GAA850 FXN act
CN(Cc1ccco1)c1ncnc2ccc(-c3ccc4c(ccn4C)c3)cc12	-4.9	10.6	-17.5	-1.0	-2.6
COC(=O)CSc1cnc2ccccc2n1	-0.2	6.6	11.6	-0.4	-0.4
C[C@@H](NC(=O)c1nc[nH]c1C(=O)N(C)Cc1ccccc1)c1ccccc1	0.7	2.9	4.4	-1.6	-0.5
COc1ccccc1-c1nc(=S)c(C(C)=O)c(C)[nH]1	-0.3	54.0*	8.8	-0.8	1.5
OC(c1ccc(F)c(F)c1)c1nc(-c2cc(F)cc(F)c2)cs1 (centres undefined)	2.7	nt	-2.8	5.5	1.1
N#C/C(=C\Nc1ccc2cn[nH]c2c1)c1nc(-c2ccccc2)cs1	0.4	nt	0.9	-2.4	4.6
